Source: ChEMBL document CHEMBL1137637, “Quinuclidine derivatives as potential antiparasitics” (Antimicrob Agents Chemother, 2007)
≈ marks a conversion by molar mass, not a printed value.

How the values were obtained:
Leishmania amazonensis [1] = assay: Inhibition of sterol biosynthesis in Leishmania mexicana amazonensis promastigotes assessed as reduction in endogenous episterol level at 1 uM after 96 hrs by gas-liquid chromatography; type: functional; parameters: scale not given: the % may be the effect or the level left
Method in brief: (§1)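 L. mexicana promastigotes exposed to compound for 96 h. Total lipids extracted and neutral sterols separated from polar lipids by silicic acid column chromatography. Sterols analysed by TLC and by quantitative capillary gas-liquid chromatography with mass spectrometry. Composition expressed as mass % of free sterols, compared with untreated control.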

Leishmania amazonensis [2] = assay: Inhibition of sterol biosynthesis in Leishmania mexicana amazonensis promastigotes assessed as reduction in endogenous episterol level at 3 uM after 96 hrs by gas-liquid chromatography; type: functional; parameters: scale not given: the % may be the effect or the level left; method in brief: as §1
[3] = molecular target: T1, Farnesyltransferase, putative (Leishmania major, UniProt Q4Q5W4); assay: Inhibition of Leishmania major recombinant squalene synthase expressed in Escherichia coli by liquid scintillation counter
T1 sequence (Q4Q5W4 whole entry): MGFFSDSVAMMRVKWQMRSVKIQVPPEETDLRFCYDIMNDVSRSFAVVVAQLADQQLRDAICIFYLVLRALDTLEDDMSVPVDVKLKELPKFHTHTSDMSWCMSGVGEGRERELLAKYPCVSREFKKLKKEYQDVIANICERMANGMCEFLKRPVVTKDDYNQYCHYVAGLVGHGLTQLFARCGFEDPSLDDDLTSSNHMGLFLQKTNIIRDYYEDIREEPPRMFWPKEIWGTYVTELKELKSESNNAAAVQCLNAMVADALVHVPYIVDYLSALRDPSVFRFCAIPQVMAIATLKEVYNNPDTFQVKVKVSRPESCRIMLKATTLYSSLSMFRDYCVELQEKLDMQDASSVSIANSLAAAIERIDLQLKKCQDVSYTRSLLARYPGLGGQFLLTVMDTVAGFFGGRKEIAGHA
Method in brief: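 Soluble E. coli extract expressing L. major SQS truncated by 16 N-terminal and 40 C-terminal residues. Buffer: 50 mM phosphate pH 7.4, 20 mM MgCl2, 5 mM CHAPS, 1% Tween 80, 10 mM DTT, BSA, 0.25 mM NADPH, and a glucose-6-phosphate/G6PDH regenerating system. Substrate 0.5 μM radiolabelled farnesyl pyrophosphate. Squalene band counted by scintillation. IC50 from hyperbolic plot of five concentrations in duplicate, usually run twice.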

Leishmania amazonensis [4] = assay: Inhibition of sterol biosynthesis in Leishmania mexicana amazonensis promastigotes assessed as reduction in endogenous 5-dehydro episterol level at 3 uM after 96 hrs by gas-liquid chromatography; type: functional; parameters: scale not given: the % may be the effect or the level left; method in brief: as §1
Leishmania amazonensis [5] = assay: Inhibition of sterol biosynthesis in Leishmania mexicana amazonensis promastigotes assessed as reduction in exogenous cholesterol level at 3 uM after 96 hrs by gas-liquid chromatography; type: functional; parameters: scale not given: the % may be the effect or the level left; method in brief: as §1
Leishmania amazonensis [6] = assay: Inhibition of sterol biosynthesis in Leishmania mexicana amazonensis promastigotes assessed as reduction in exogenous cholesterol level at 1 uM after 96 hrs by gas-liquid chromatography; type: functional; parameters: scale not given: the % may be the effect or the level left; method in brief: as §1
Plasmodium falciparum = assay: Antiplasmodial activity after 48 hrs against chloroquine and pyrimethamine-resistant Plasmodium falciparum K1 in human erythrocytes by [3H]hypoxanthine uptake; type: functional, organism-based
Method in brief: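 P. falciparum K1 in human red cells in RPMI 1640 with 5% Albumax, exposed to serial drug dilutions. Incubated 48 h at 37°C under reduced oxygen, then 0.5 μCi [³H]hypoxanthine per well for 24 h more. Cells harvested onto glass-fibre filters and counted by scintillation. Result expressed as % of untreated control, with IC50 from sigmoidal curve. Duplicate, plus an independent repeat for actives.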

Trypanosoma cruzi = assay: Antitrypanosomal activity against trypomastigotes of Trypanosoma cruzi Tulahuen C2C4 containing lacZ gene in rat L6 cells after 4 days by chlorophenol red-beta-D-galactopyranoside/Nonidet assay; type: functional, organism-based; conditions: Tulahuen C2C4, L6, 96 h
Method in brief: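 L-6 rat myoblasts seeded at 2,000 cells/well in RPMI 1640 with 10% FBS and 2 mM L-glutamine. After 24 h, 5,000 T. cruzi Tulahuen C2C4 lacZ trypomastigotes added with serial drug dilution. Incubated at 37°C in 5% CO2 for 4 days. CPRG/Nonidet substrate added and colour read at 540 nm after 2–4 h. IC50 from sigmoidal curve. Duplicate determinations.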

Leishmania amazonensis [7] = assay: Inhibition of sterol biosynthesis in Leishmania mexicana amazonensis promastigotes assessed as reduction in endogenous 5-dehydro episterol level at 1 uM after 96 hrs by gas-liquid chromatography; type: functional; parameters: scale not given: the % may be the effect or the level left; method in brief: as §1
Leishmania donovani = assay: Antileishmanial activity against Leishmania donovani MHOM/ET/67/L82 axenic amastigotes after 72 hrs by resazurin assay; type: functional, organism-based; conditions: MHOM/ET/67/L82, 72 h
Method in brief: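 L. donovani MHOM/ET/67/L82 amastigotes grown axenically at 37°C in synthetic minimal medium at pH 5.4 with 10% heat-inactivated FBS under 5% CO2. 1 × 10⁵ amastigotes per well with seven threefold dilutions, 30 to 0.041 μg/ml. After 72 h, resazurin added for 2–4 h more. Fluorescence read at ex 536/em 588 nm. IC50 taken from sigmoidal curve. Run in duplicate, with an independent repeat for actives.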

Leishmania amazonensis [8] = assay: Antileishmanial activity against Leishmania mexicana amazonensis promastigotes by trypan blue exclusion method; type: functional, organism-based
Method in brief: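 L. mexicana amazonensis promastigotes cultured in liver infusion-tryptose medium with lactalbumin and 10% FCS at 26°C, unagitated. Cultures started at 2 × 10⁶ cells/ml and drug added at 0.5–1 × 10⁷ cells/ml. Density counted by electronic particle counter and hemocytometer. Viability by trypan blue exclusion. Triplicate growth experiments.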

L6 = assay: Cytotoxicity against rat L6 cells after 72 hrs by resazurin assay; type: cell-based; conditions: L6, 72 h
Method in brief: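 L-6 cells seeded at 4 × 10⁴ cells/ml in RPMI 1640 with 10% FBS and 2 mM L-glutamine. After 24 h, medium replaced with serial drug dilution and incubated for 72 h at 37°C in 5% CO2. Resazurin added for 2–4 h, fluorescence read at ex 536/em 588 nm. IC50 from sigmoidal curve. Duplicate, with an independent repeat for actives.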

[9] = tested on: Trypanosoma brucei rhodesiense; assay: Trypanocidal activity against Trypanosoma brucei rhodesiense STIB 900 bloodstream form after 72 hrs by resazurin assay; type: functional, organism-based; conditions: STIB 900, 72 h
Method in brief: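 T. b. rhodesiense STIB 900 bloodstream forms in MEM with 2-mercaptoethanol and 15% heat-inactivated horse serum, with serial drug dilutions. Incubated 72 h at 37°C in 5% CO2. Resazurin added for 2–4 h more, fluorescence read at ex 536/em 588 nm. IC50 from sigmoidal curve. Duplicate, with an independent repeat for actives.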

Leishmania amazonensis [10] = assay: Inhibition of sterol biosynthesis in Leishmania mexicana amazonensis promastigotes assessed as reduction in endogenous episterol level at 10 uM after 96 hrs by gas-liquid chromatography; type: functional; parameters: scale not given: the % may be the effect or the level left; method in brief: as §1
Leishmania amazonensis [11] = assay: Inhibition of sterol biosynthesis in Leishmania mexicana amazonensis promastigotes assessed as reduction in endogenous cholesta-5,7,24-trien-3beta-ol level at 10 uM after 96 hrs by gas-liquid chromatography; type: functional; parameters: scale not given: the % may be the effect or the level left; method in brief: as §1
Leishmania amazonensis [12] = assay: Inhibition of sterol biosynthesis in Leishmania mexicana amazonensis promastigotes assessed as reduction in exogenous cholesterol level at 10 uM after 96 hrs by gas-liquid chromatography; type: functional; parameters: scale not given: the % may be the effect or the level left; method in brief: as §1
Leishmania amazonensis [13] = assay: Inhibition of sterol biosynthesis in Leishmania mexicana amazonensis promastigotes assessed as reduction in endogenous 5-dehydro episterol level at 10 uM after 96 hrs by gas-liquid chromatography; type: functional; parameters: scale not given: the % may be the effect or the level left; method in brief: as §1
Leishmania amazonensis [14] = assay: Inhibition of sterol biosynthesis in Leishmania mexicana amazonensis promastigotes assessed as reduction in endogenous cholesta-7,24-dien-3beta-ol level at 10 uM after 96 hrs by gas-liquid chromatography; type: functional; parameters: scale not given: the % may be the effect or the level left; method in brief: as §1

Row | SMILES | Activity (Leishmania amazonensis [1]) [%] | Activity (Leishmania amazonensis [2]) [%] | IC50 [3] [µM] | Activity (Leishmania amazonensis [4]) [%] | Activity (Leishmania amazonensis [5]) [%] | Activity (Leishmania amazonensis [6]) [%] | IC50 (Plasmodium falciparum) [µM] | IC50 (Trypanosoma cruzi) [µM] | Activity (Leishmania amazonensis [7]) [%] | IC50 (Leishmania donovani) [µM] | MIC (Leishmania amazonensis [8]) [µM] | IC50 (L6) [µM] | IC50 [9] [µM] | Activity (Leishmania amazonensis [10]) [%] | Activity (Leishmania amazonensis [11]) [%] | Activity (Leishmania amazonensis [12]) [%] | Activity (Leishmania amazonensis [13]) [%] | Activity (Leishmania amazonensis [14]) [%] | IC50 (Leishmania amazonensis [8]) [µM]
1 | CCOC(=O)c1ccc(C2=CN3CCC2CC3)cc1 | 11.5 | 13.2 | 0.18 | 13.4 | 73.4 | 52.2 | 11.6 | 16 | 36.3 | 1 | 1 (≈ 0.257 µg/mL) | 265 | 35.1 | – | – | – | – | – | –
2 | C1=C(c2cc3ccccc3s2)C2CCN1CC2 | 24.5 | 22.2 | > 1 | 15.5 | 62.3 | 47.9 | 12 | 64.2 | 28.6 | 1.2 | 10 (≈ 2.41 µg/mL) | 146 | 5.6 | – | – | – | – | – | –
3 | OC[C@@H]1CC2CCN1C[C@@H]2C#Cc1ccccc1 (stereo not given in full) | – | – | > 1 | – | – | – | 3.3 | 8.2 | – | > 124 | > 10 | 74.5 | 12.8 | 13.2 | 2 | 17.9 | 63 | 3.9 | –
4 | CCOC(=O)c1ccc(C#CC2(O)CN3CCC2CC3)cc1 (stereo not given) | – | 9.5 | 4.25 | 54.6 | 35.9 | – | 4 | 5.6 | – | 28.7 | 10 (≈ 2.99 µg/mL) | 171 | 3.3 | – | >99 | – | – | – | –
5 | CCOC(=O)Cc1ccc(C#C[C@H]2CN3CCC2C[C@@H]3CO)cc1 (stereo not given in full) | – | – | > 1 | – | – | – | 5.2 | 22.9 | – | 14.6 | > 10 | 156 | 32.3 | 8.4 | 3.6 | 14.6 | 73.4 | 3.3 | –
6 | OC[C@H]1CC2CCN1C[C@@H]2C#Cc1ccccc1 (stereo not given in full) | – | – | > 1 | – | – | – | 6.5 | 25.6 | – | > 124 | 10 (≈ 2.41 µg/mL) | 166 | 14.5 | 11.8 | 2.8 | 13.1 | 69.6 | 2.7 | –
7 | CCOC(=O)Cc1ccc(C#C[C@H]2CN3CCC2C[C@H]3CO)cc1 (stereo not given in full) | – | – | > 1 | – | – | – | 5 | 50 | – | > 92 | – | 155 | 64.7 | 10.8 | 10.7 | 25.2 | 41.5 | 11.8 | > 10
